Laboratory results from ChEMBL document CHEMBL1122677, “Ring-substituted 1,2-dialkylated 1,2-bis(hydroxyphenyl)ethanes. 3. Synthesis, estrogen receptor binding affinity, and evaluation of antiestrogenic and mammary tumor inhibiting activity of 2,2'-disubstituted butestrols and 6,6'-disubstituted metabutestrols” (1984).

Assays:
[1] = molecular target: Estrogen receptor (Bos taurus) (UniProt Q9XSB5+P49884); test: Displacement of [3H]-estradiol from calf uterine estrogen receptor; type: protein assay
Outline: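 Calf uterine cytosol incubated with [³H]estradiol and competitor at six concentrations, 4 °C for 16 h. Dextran-coated charcoal stopped incubation; supernatant radioactivity counted after centrifugation. Percent bound plotted vs log concentration; the molar concentrations of estradiol and test compound halving radioligand binding were read off and expressed as relative binding affinity.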

[2] = molecular target: T1, Estrogen receptor (Mus musculus) (UniProt O08537+P19785); test: (§1) Uterotrophic effect in mice at 0 ug; type: functional, tissue-based; set-up: unit not given here; settings: Uterus
Outline: (§2)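 Immature female NMRI mice, 20 days old (14.5 ± 1.2 g), in groups of 10, injected sc daily for 3 days with test compound in 0.1 mL olive oil. Uteri were removed 24 h after the last injection, Bouin-fixed, washed, dried and weighed. Groups were compared by Wilcoxon–Mann–Whitney U test.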

[3] = molecular target: T1, Estrogen receptor (Mus musculus); test: (§3) Uterotrophic effect in mice at 10 ug; type: functional, tissue-based; set-up: unit not given here; settings: Uterus; outline: as §2
[4] = molecular target: T1, Estrogen receptor (Mus musculus); test: (§4) Uterotrophic effect in mice at 1 ug; type: functional, tissue-based; set-up: unit not given here; settings: Uterus; outline: as §2
[5] = molecular target: T1, Estrogen receptor (Mus musculus); test: as §3; type: functional, tissue-based; settings: Uterus; outline: as §2
[6] = molecular target: T1, Estrogen receptor (Mus musculus); test: as §4; type: functional, tissue-based; settings: Uterus; outline: as §2
[7] = molecular target: T1, Estrogen receptor (Mus musculus); test: Uterotrophic effect in mice at 0.1 ug; type: functional, tissue-based; settings: Uterus; outline: as §2
[8] = molecular target: T1, Estrogen receptor (Mus musculus); test: Uterotrophic effect in mice at 1000 ug; type: functional, tissue-based; settings: Uterus; outline: as §2
[9] = molecular target: T1, Estrogen receptor (Mus musculus); test: Antiuterotrophic effect in mice at 50 ug; type: functional; set-up: unit not given here
Outline: (§5)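 Antiestrogenic read-out: inhibition of estrone-stimulated uterine growth in immature female NMRI mice, 20 days old, in groups of 10. Test compound in 0.1 mL olive oil was given sc daily for 3 days. Uteri were taken 24 h after the last dose, fixed in Bouin's solution, washed, dried and weighed.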

[10] = molecular target: T1, Estrogen receptor (Mus musculus); test: Antiuterotrophic effect in mice at 500 ug; type: functional; set-up: unit not given here; outline: as §5
[11] = molecular target: T1, Estrogen receptor (Mus musculus); test: Antiuterotrophic effect in mice at 5 ug; type: functional; set-up: unit not given here; outline: as §5
[12] = molecular target: T1, Estrogen receptor (Mus musculus); test: Uterotrophic effect in mice at 100 ug (alpha =0.01); type: functional, tissue-based; settings: Uterus; outline: as §2
[13] = molecular target: T1, Estrogen receptor (Mus musculus); test: Percent inhibition of uterotrophic effect in mice at 5 ug; type: functional; outline: as §5
[14] = molecular target: T1, Estrogen receptor (Mus musculus); test: Antiuterotrophic effect in mice at 0 ug; type: functional; outline: as §5
[15] = molecular target: T1, Estrogen receptor (Mus musculus); test: Uterotrophic effect in mice at 10 ug (alpha =0.01); type: functional, tissue-based; settings: Uterus; outline: as §2
[16] = molecular target: T1, Estrogen receptor (Mus musculus); test: Uterotrophic effect in mice at 1 ug (alpha =0.01); type: functional, tissue-based; settings: Uterus; outline: as §2
[17] = molecular target: T1, Estrogen receptor (Mus musculus); test: Percent inhibition of uterotrophic effect in mice at 50 ug; type: functional; outline: as §5
[18] = molecular target: T1, Estrogen receptor (Mus musculus); test: Percent inhibition of uterotrophic effect in mice at 500 ug; type: functional; outline: as §5
[19] = molecular target: T1, Estrogen receptor (Mus musculus); test: Uterotrophic effect in mice at 100 ug; type: functional, tissue-based; settings: Uterus; outline: as §2
[20] = molecular target: T1, Estrogen receptor (Mus musculus); test: as §1; type: functional, tissue-based; settings: Uterus; outline: as §2
[21] = molecular target: T1, Estrogen receptor (Mus musculus); test: Anti-estrogenic activity in mice at 50 ug; type: functional; outline: as §5
[22] = molecular target: T1, Estrogen receptor (Mus musculus); test: Anti-estrogenic activity in mice at 500 ug; type: functional; outline: as §5
[23] = molecular target: T1, Estrogen receptor (Mus musculus); test: Anti-estrogenic activity in mice at 0 ug; type: functional; outline: as §5
[24] = species on record: Rattus norvegicus; test: Percent change in total tumor area of DMBA-induced hormone dependent mammary carcinoma in rats at 2 mg dose (alpha <0.05); type: functional
Outline: (§6)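 DMBA-induced, hormone-dependent mammary adenocarcinoma in SD rats. Dose is per kg body weight and day, given once daily Monday–Thursday and doubled on Friday. Initial tumors were counted at the start and new tumors during the test. Tumors were scored as complete remission (not palpable), partial remission (≥50% size reduction), no change or progression. Tumor area and body weight change were recorded.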

[25] = species on record: Rattus norvegicus; test: Percent change in body weight in rats at 5 mg; type: functional; outline: as §6
[26] = species on record: Rattus norvegicus; test: Percent partial remission in DMBA-induced hormone dependent mammary carcinoma in rats at 2 mg dose; type: functional; outline: as §6
[27] = species on record: Rattus norvegicus; test: Percent complete remission in DMBA-induced hormone dependent mammary carcinoma in rats at 2 mg dose; type: functional; outline: as §6
[28] = species on record: Rattus norvegicus; test: Percent complete remission in DMBA-induced hormone dependent mammary carcinoma in rats at 5 mg dose; type: functional; outline: as §6
[29] = species on record: Rattus norvegicus; test: Percent partial remission in DMBA-induced hormone dependent mammary carcinoma in rats at 5 mg dose; type: functional; outline: as §6
[30] = species on record: Rattus norvegicus; test: Percent unchanged tumors in DMBA-induced hormone dependent mammary carcinoma in rats at 5 mg dose; type: functional; outline: as §6
[31] = species on record: Rattus norvegicus; test: Percent change in body weight in rats at 2 mg; type: functional; outline: as §6
[32] = species on record: Rattus norvegicus; test: Percent unchanged tumors in DMBA-induced hormone dependent mammary carcinoma in rats at 2 mg dose; type: functional; outline: as §6
[33] = species on record: Rattus norvegicus; test: Percent change in total tumor area of DMBA-induced hormone dependent mammary carcinoma in rats at 5 mg dose (alpha <0.05)
[34] = species on record: Rattus norvegicus; test: Initial tumor number of DMBA-induced hormone dependent mammary carcinoma in rats prior to 5 mg dose; type: functional; outline: as §6
[35] = molecular target: T1, Estrogen receptor (Mus musculus); test: Uterotrophic effect in mice at 1 ug (alpha=0.01); type: functional, tissue-based; settings: Uterus; outline: as §2
[36] = species on record: Rattus norvegicus; test: Final tumor number of DMBA-induced hormone dependent mammary carcinoma in rats after 5 mg dose; type: functional; outline: as §6
[37] = species on record: Rattus norvegicus; test: Percent progressive tumors in DMBA-induced hormone dependent mammary carcinoma in rats at 2 mg dose; type: functional; outline: as §6
[38] = molecular target: T1, Estrogen receptor (Mus musculus); test: Uterotrophic effect in mice at 10 ug (alpha=0.01); type: functional, tissue-based; settings: Uterus; outline: as §2
[39] = species on record: Rattus norvegicus; test: Percent progressive tumors in DMBA-induced hormone dependent mammary carcinoma in rats at 5 mg dose; type: functional; outline: as §6
[40] = species on record: Rattus norvegicus; test: Initial tumor number of DMBA-induced hormone dependent mammary carcinoma in rats prior to 2 mg dose; type: functional; outline: as §6
[41] = species on record: Rattus norvegicus; test: Final tumor number of DMBA-induced hormone dependent mammary carcinoma in rats after 2 mg dose; type: functional; outline: as §6

T1 sequence (O08537 whole entry, looked up): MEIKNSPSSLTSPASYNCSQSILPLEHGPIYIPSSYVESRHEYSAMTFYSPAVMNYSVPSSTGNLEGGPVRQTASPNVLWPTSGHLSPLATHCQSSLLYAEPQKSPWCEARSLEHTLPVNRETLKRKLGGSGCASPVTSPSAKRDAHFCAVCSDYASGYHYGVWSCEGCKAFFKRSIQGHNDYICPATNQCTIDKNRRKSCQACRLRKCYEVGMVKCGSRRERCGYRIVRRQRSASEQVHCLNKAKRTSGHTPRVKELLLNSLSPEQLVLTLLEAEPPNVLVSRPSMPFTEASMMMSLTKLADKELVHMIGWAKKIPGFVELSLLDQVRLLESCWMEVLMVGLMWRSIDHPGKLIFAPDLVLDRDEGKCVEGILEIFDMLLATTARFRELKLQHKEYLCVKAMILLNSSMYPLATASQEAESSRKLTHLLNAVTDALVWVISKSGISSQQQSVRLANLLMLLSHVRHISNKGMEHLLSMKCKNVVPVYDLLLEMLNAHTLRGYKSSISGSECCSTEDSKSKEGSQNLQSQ
T1 sequence (P19785 whole entry, looked up): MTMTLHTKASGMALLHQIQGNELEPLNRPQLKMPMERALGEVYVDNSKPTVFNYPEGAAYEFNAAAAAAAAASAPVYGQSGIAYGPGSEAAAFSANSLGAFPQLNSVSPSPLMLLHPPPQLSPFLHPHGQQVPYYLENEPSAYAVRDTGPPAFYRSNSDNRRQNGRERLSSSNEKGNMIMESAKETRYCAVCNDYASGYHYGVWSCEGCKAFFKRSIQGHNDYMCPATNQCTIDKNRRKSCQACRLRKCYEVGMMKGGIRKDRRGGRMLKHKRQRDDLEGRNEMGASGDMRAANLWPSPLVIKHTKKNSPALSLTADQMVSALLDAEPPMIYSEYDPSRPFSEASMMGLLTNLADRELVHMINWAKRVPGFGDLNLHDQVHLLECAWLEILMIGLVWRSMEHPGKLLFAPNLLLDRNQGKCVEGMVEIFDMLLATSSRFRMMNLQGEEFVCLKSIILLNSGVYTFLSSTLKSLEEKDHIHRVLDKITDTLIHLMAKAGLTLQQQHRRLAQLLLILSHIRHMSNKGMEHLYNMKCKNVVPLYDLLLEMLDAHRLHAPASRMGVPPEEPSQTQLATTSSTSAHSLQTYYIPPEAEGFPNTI

CC(c1ccc(O)cc1F)C(C)c1ccc(O)cc1F (centres undefined)
relative binding affinity (RBA) [1]: 15
Effect [2]: 11.8
Effect [3]: 51.4
Effect [4]: 50.2

CC(c1ccc(O)cc1Cl)C(C)c1ccc(O)cc1Cl (centres undefined)
relative binding affinity (RBA) [1]: 4.5
Effect [2]: 11.8
Effect [3]: 40.7
Effect [4]: 41.6

CC(c1cc(O)ccc1O)C(C)c1cc(O)ccc1O (centres undefined)
relative binding affinity (RBA) [1]: 0.01

Cc1cc(O)ccc1C(C)C(C)c1ccc(O)cc1C (centres undefined)
relative binding affinity (RBA) [1]: 29
Effect [5]: 39.4
Effect [6]: 36.5
Effect [2]: 11.8
Effect [7]: 29.2

CC(c1cccc(O)c1)C(C)c1cccc(O)c1 (centres undefined)
Effect [8]: 13.1
Effect [9]: 39
Effect [10]: 36.5
Effect [11]: 43
relative binding affinity (RBA) [1]: 1
Effect [12]: 12.6
Effect [2]: 11.9
inhibition [13]: 13%
Effect [14]: 14.4
Effect [15]: 12.4
Effect [16]: 11.7
inhibition [17]: 25%

CC(c1ccc(O)cc1O)C(C)c1ccc(O)cc1O (centres undefined)
Effect [8]: 34.6
inhibition [18]: 26%
Effect [9]: 39.1
Effect [10]: 38.7
Effect [19]: 26.2
Effect [11]: 50.6
relative binding affinity (RBA) [1]: 2.1
Effect [2]: 12.5
Effect [14]: 14.4
Effect [3]: 20.3
inhibition [17]: 25%
Effect [4]: 15.4

CC(c1cc(O)ccc1Cl)C(C)c1cc(O)ccc1Cl (centres undefined)
inhibition [18]: 30%
Effect [9]: 39.3
Effect [10]: 37.2
Effect [19]: 41.8
Effect [11]: 40.1
Effect [20]: 11.1
relative binding affinity (RBA) [1]: 1.7
Effect [5]: 26.5
Effect [6]: 13
inhibition [13]: 21%
Effect [14]: 14.4
inhibition [17]: 24%

CC(c1ccc(O)cc1)C(C)c1ccc(O)cc1 (centres undefined)
Effect [8]: 34.8
inhibition [18]: 28%
Effect [21]: 38.7
Effect [19]: 42.2
Effect [11]: 43.3
Effect [20]: 11.8
relative binding affinity (RBA) [1]: 12
Effect [5]: 28
Effect [22]: 37.8
Effect [6]: 22.6
inhibition [13]: 12%
Effect [7]: 17.7
Effect [23]: 14.4
inhibition [17]: 26%

CCc1cc(O)ccc1C(C)C(C)c1ccc(O)cc1CC (centres undefined)
Effect [19]: 47
relative binding affinity (RBA) [1]: 12
Effect [2]: 12.5
Effect [3]: 45.2
Effect [4]: 38.8

CC(c1ccc(O)cc1Br)C(C)c1ccc(O)cc1Br (centres undefined)
relative binding affinity (RBA) [1]: 3.4

Cc1ccc(O)cc1C(C)C(C)c1cc(O)ccc1C (centres undefined)
Effect [8]: 17.4
inhibition [18]: 35%
Tumor area [24]: 245
Effect [9]: 40.6
Effect [10]: 35.6
Body weight [25]: 1.1
Effect [19]: 12.5
Effect [11]: 45.4
Effect [20]: 11.1
relative binding affinity (RBA) [1]: 5.2
Tumors [26]: 4%
Tumors [27]: 11%
Tumors [28]: 15%
Tumors [29]: 4%
Tumors [30]: 25%
Body weight [31]: 1.5
Tumors [32]: 29%
Tumor area [33]: 283
No. of tumors [34]: 25
inhibition [13]: 5%
Effect [14]: 14.4
Effect [35]: 13.7
No. of tumors [36]: 23
Tumors [37]: 56%
Effect [38]: 14.2
inhibition [17]: 20%
Tumors [39]: 56%
No. of tumors [40]: 23
No. of tumors [41]: 25
